In the library only some 2.1% were active in any assay of this set; here they are far more common.
STK33 kinase inh = inhibitors of human STK33 kinase. inhibition, % at 10 µM. 320,000 compounds, 0.073% hits. AID 2661. purified STK33, MBP phosphorylation, ADP-Glo luminescence;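 active = inhibition at or above 25%, using the most active replicate where run in duplicate; inactive = inhibition below 25%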
MEKK2 WT-MEK5 = raises or lowers MEK5 binding to wildtype human MEKK2 PB1 domain | Q9Y2U5 | 290,000 compounds, 1.1% hits | bead flow cytometry, Alexa488-MEK5 binding to MEKK2 WT; actives lie on both sides | binding response (% of control), % at 10 µM | AID 1531; in the data active = binding response below about 67% or above about 130%
MEKK2mut PB1 HTS = signal of MEK5 binding to mutant human MEKK2 PB1 domain | percent response, % at 10 µM | 290,000 compounds, 0.35% hits | bead flow cytometry, Alexa488-MEK5 binding to MEKK2 mutant | AID 1530; in the data active = percent response above about 24%, passing the limit was not always enough
GSK3 alpha inh = inhibitors of human GSK-3 alpha kinase; 320,000 compounds, 0.1% hits; inhibition, % at 10 µM; ADP-Glo luminescence, 60 min;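 active = more than half of replicates show inhibition above 20%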;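 also: GST-tagged GSK-3 alpha with peptide substrate and 25 µM ATP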
GSK3B inh = human GSK3beta kinase inhibition. P49841. GST-GSK3beta kinase, ADP-Glo luminescence, 60 min; active compounds read low. activity score (negative = inhibition), % at 10 µM. 300,000 compounds, 0.038% hits. AID 2097;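 active = more than half of replicate wells score below -50%, meaning over 50% inhibition versus plate controls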
Target sequence (P49841 whole entry, looked up): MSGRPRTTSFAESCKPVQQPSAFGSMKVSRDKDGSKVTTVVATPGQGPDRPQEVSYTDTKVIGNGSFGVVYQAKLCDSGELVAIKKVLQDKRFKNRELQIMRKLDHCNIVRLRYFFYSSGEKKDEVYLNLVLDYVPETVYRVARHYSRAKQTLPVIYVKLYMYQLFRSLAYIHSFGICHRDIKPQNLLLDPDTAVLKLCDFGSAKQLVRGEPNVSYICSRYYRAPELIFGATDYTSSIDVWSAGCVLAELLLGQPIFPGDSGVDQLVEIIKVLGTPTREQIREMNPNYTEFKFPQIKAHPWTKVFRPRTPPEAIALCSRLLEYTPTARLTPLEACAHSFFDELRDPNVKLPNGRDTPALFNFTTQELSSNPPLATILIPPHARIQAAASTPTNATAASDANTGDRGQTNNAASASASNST
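Test system – GST-tagged human GSK3beta kinase, cell-free · Incubation – 60 min enzyme reaction, room temperature · Signal – ADP-Glo luminescence · Also added – peptide substrate and ATP at 25 µM · Controls – DMSO neutral wells and GW8510 at 20 µM as positive · Buffer or medium – Tris/MgCl2 kinase buffer · Measure – Luminescence-derived activity versus plate DMSO and GW8510 wells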
MEKK3 PB1 HTS = MEKK3-MEK5 PB1 interaction, increase or decrease | AID 1529 | binding response (% of control), % at 10 µM | 290,000 compounds, 1.4% hits | bead-based flow cytometry, Alexa488-MEK5 binding to MEKK3; actives lie on both sides; 0 = blocked by unlabeled MEK5, 100 = vehicle;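 active = binding response more than 3 SD above or below the average of its plate-row segment, actives on both sides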;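 also: Alexa488 bead fluorescence after subtracting the streptavidin-only scavenger bead signal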
MEKK2wt confirm = raises or lowers MEK5 binding to wildtype human MEKK2, retest; shares compounds with MEKK3 PB1 HTS; bead flow cytometry, Alexa488-MEK5 binding to MEKK2 WT; actives lie on both sides; binding response (% of control), % at 10 µM; 5,900 compounds, 2.4% hits; in the data active = binding response below about 16% or above about 210%; inactive = in between
MEKK2mut-MEK5 = signal of MEK5 binding to mutant human MEKK2, retest | shares compounds with MEKK3 PB1 HTS | bead flow cytometry, Alexa488-MEK5 binding to MEKK2 mutant | percent response, % at 10 µM | 5,900 compounds, 2% hits; in the data active = percent response mostly above about 71%, no sharp cut-off; inactive = mostly below about 38%;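 also: higher means compound restores mutant binding toward wildtype level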
MEKK3 confirm = confirmation of inhibitors of MEK5 binding to human MEKK3 | shares compounds with MEKK3 PB1 HTS | bead flow cytometry, Alexa488-MEK5 binding to MEKK3; active compounds read low | binding response (% of control), % at 10 µM | 5,900 compounds, 1.8% hits | AID 1894;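 active = binding response below 72% of control, or above a set upper limit, though filed actives all read lower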;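 also: lower values mean stronger disruption of MEK5 binding to MEKK3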
Of the large screens only hits and unclear results are named; the others gave an inactive call (follow-up assays come after a bar, where shown); [ ] = another dose, or the depositor's remark.

CC(=Nc1ccccc1)C1=C(O)CCCC1=O	MEKK3 PB1 HTS 136.0 | MEKK2wt confirm inactive | MEKK2mut-MEK5 inactive | MEKK3 confirm inactive
O=C(N/N=C\C=C\c1ccc2c(c1)OCO2)c1cccnc1	MEKK3 PB1 HTS 135.0 | MEKK2wt confirm inactive | MEKK2mut-MEK5 inactive | MEKK3 confirm inactive
CN(CCCN1c2ccccc2CCc2ccccc21)CC(=O)c1ccc(Cl)cc1	MEKK2 WT-MEK5 165 | MEKK2wt confirm inactive | MEKK2mut-MEK5 inactive | MEKK3 confirm inactive
O=C(NCCc1ccc(Cl)cc1)C1CCCN(S(=O)(=O)N2CCCCCC2)C1 (stereo not given)	none
CCOc1c2ccccc2nn1CCO	none (no result: MEKK2 WT-MEK5, MEKK2mut PB1 HTS, GSK3B inh, MEKK3 PB1 HTS)
COc1ccccc1C1CC(c2ccccc2)Nc2ncnn21 (stereo not given)	MEKK3 PB1 HTS 80.0[inhibitor] | MEKK2wt confirm inactive | MEKK2mut-MEK5 inactive | MEKK3 confirm inactive
CCOC(=O)C1=C(N)OC2=C(C(=O)CC(C)(C)C2)C1c1cc(CSc2nnnn2C)cs1 (stereo not given)	none
CC12CN3CC(C)(CN(C1)C3c1ccc(F)cc1)C2 (stereo not given)	MEKK3 PB1 HTS 130.0 | MEKK2wt confirm inactive | MEKK2mut-MEK5 inactive | MEKK3 confirm inactive
CCCCOc1ccc(S(=O)(=O)Nc2cccnc2)cc1	MEKK2 WT-MEK5 -8.0[inhibitor], MEKK3 PB1 HTS 1.0[inhibitor] | MEKK2wt confirm inactive | MEKK2mut-MEK5 inactive | MEKK3 confirm inactive
COc1ccc(C2=NN(CCC(=O)NC3CCC(C)CC3)C(=O)CC2)cc1 (stereo not given)	none
COc1ccccc1N1CCN(C(=O)c2ccc(CSc3ccccc3)cc2)CC1	MEKK3 PB1 HTS 128.0 | MEKK2wt confirm inactive | MEKK2mut-MEK5 inactive | MEKK3 confirm inactive
COc1cc(C(CCN2CCCC(C)C2)c2c(OC)cc(OC)c3c(-c4ccccc4)cc(=O)oc23)cc(OC)c1OC (stereo not given)	MEKK2 WT-MEK5 138 | MEKK2wt confirm inactive | MEKK2mut-MEK5 inactive | MEKK3 confirm inactive
N#CCCN1CCCc2cc(N=Nc3ccc(C(F)(F)F)cc3)ccc21	none
CCOC(=O)CSc1nnc(-c2c[nH]c3ccccc23)n1CC	none
COc1ccc(-c2nc(CS(=O)CC(=O)N3CCN(C)CC3)c(C)o2)cc1 (stereo not given)	none
Cc1ccc(-c2nn3c(C)nnc3s2)cc1NCc1c(F)cccc1Cl	MEKK2 WT-MEK5 50.0[inhibitor], MEKK3 PB1 HTS 50.0[inhibitor] | MEKK2wt confirm inactive | MEKK2mut-MEK5 inactive | MEKK3 confirm inactive
CCN(CC(=O)Nc1ccc2c(c1)OCCO2)C(=O)c1ccccc1Br	none (no result: MEKK2 WT-MEK5, MEKK2mut PB1 HTS, GSK3B inh, MEKK3 PB1 HTS)
Cc1nccn1C[C@@H]1CCc2c(c3ccccc3n2C)C1=O	none
COC(=O)c1ccc(C2C(Oc3ccc(OC)cc3)C(=O)N2CCc2ccc(OC)c(OC)c2)cc1 (stereo not given)	MEKK3 PB1 HTS 157.0 | MEKK2wt confirm inactive | MEKK2mut-MEK5 inactive | MEKK3 confirm inactive
CC1Sc2ccc(S(=O)(=O)N3CCC(C(=O)Nc4cccc(Cl)c4)CC3)cc2NC1=O (stereo not given)	none
Cc1ccc(O)c(-c2cc(C(=O)Nc3ccc(S(=O)(=O)N4CC(C)OC(C)C4)cc3)[nH]n2)c1 (stereo not given)	MEKK3 PB1 HTS 123 (no result: GSK3 alpha inh) | MEKK2wt confirm inactive | MEKK2mut-MEK5 inactive | MEKK3 confirm inactive
O=C(O)C1=C[C@@H](c2csc3ccccc23)C[C@@H](OCc2ccc(CO)cc2)O1	none
CCCCCc1cc(=O)oc2c(C(CCN(CC)CC)c3ccc(OC)cc3)c(OC)cc(OC)c12 (stereo not given)	MEKK2 WT-MEK5 182, MEKK2mut PB1 HTS 29 | MEKK2wt confirm inactive | MEKK2mut-MEK5 inactive | MEKK3 confirm inactive
CNCCCN1c2ccccc2CCc2ccccc21	none
Cc1ccc(S(=O)(=O)Nc2cccnc2)cc1	none
CC1CCN(C(=O)c2ccc(NS(=O)(=O)c3ccc4[nH]c(=O)[nH]c4c3)cc2)CC1	none (no result: MEKK2 WT-MEK5, MEKK2mut PB1 HTS, GSK3B inh, MEKK3 PB1 HTS)
O=C(CN1CCCc2ccccc21)N/N=C/c1ccc(F)cc1F	none
Cc1ccccc1-n1c(C)nnc1SCC(=O)NNC(=O)c1ccccc1	MEKK3 PB1 HTS 148.0 | MEKK2wt confirm inactive | MEKK2mut-MEK5 inactive | MEKK3 confirm inactive
COc1ccc(NS(=O)(=O)c2cc(NC(=O)CCSc3ccccc3)ccc2OC)cc1	MEKK3 PB1 HTS 145 | MEKK2wt confirm inactive | MEKK2mut-MEK5 inactive | MEKK3 confirm inactive
O=C(NCCN1C(=O)S/C(=C/c2cccnc2)C1=O)C1CC(=O)N(Cc2ccccc2)C1 (stereo not given)	none
Cc1cc(NC(=O)COC(=O)C2CCC(=O)N2)c([N+](=O)[O-])cc1C (stereo not given)	none
CCOc1ccccc1C1CC(c2cccs2)=NN1S(C)(=O)=O (stereo not given)	MEKK3 PB1 HTS 2.0[inhibitor] | MEKK2wt confirm inactive | MEKK2mut-MEK5 inactive | MEKK3 confirm inactive
CCOc1ccc(NC(=O)CCNC(=O)Cn2ccc3ccccc3c2=O)cc1	none
S=C(Nc1ccccc1)Nc1cc(Cl)ccc1Oc1ccccc1	MEKK3 PB1 HTS 123 | MEKK2wt confirm inactive | MEKK2mut-MEK5 inactive | MEKK3 confirm inactive
CCCNC(=O)Cn1nc([N+](=O)[O-])c([N+](=O)[O-])c1C	MEKK2 WT-MEK5 58.0[inhibitor], MEKK3 PB1 HTS 60.0[inhibitor] | MEKK2wt confirm inactive | MEKK2mut-MEK5 inactive | MEKK3 confirm inactive
Cc1sc2nc(CN3CCCC3)nc(N3CCN(S(=O)(=O)c4cccs4)CC3)c2c1C	MEKK2 WT-MEK5 145.0 | MEKK2wt confirm inactive | MEKK2mut-MEK5 inactive | MEKK3 confirm inactive
CCc1noc(C)c1C(=O)Nc1cccc(S(=O)(=O)N(C)c2ccccc2)c1	none (no result: MEKK2 WT-MEK5, MEKK2mut PB1 HTS, MEKK3 PB1 HTS)
O=C(NCCCN1CCOCC1)c1cc2c([nH]c3ccccc32)c(-c2cccc(Br)c2)n1	MEKK2 WT-MEK5 161, MEKK2mut PB1 HTS 31 | MEKK2wt confirm inactive | MEKK2mut-MEK5 inactive | MEKK3 confirm inactive
CCN(CC)CCCNc1nc(N)c([N+](=O)[O-])c(NCCO)n1	none
CC1CCN(C(=O)c2[nH]cnc2C(=O)Nc2nccs2)CC1	none (no result: MEKK2 WT-MEK5, MEKK2mut PB1 HTS, GSK3B inh, MEKK3 PB1 HTS)
O=C(NNC(=S)Nc1ccc(Br)cc1)c1ccc(N2CCOCC2)c([N+](=O)[O-])c1	MEKK3 PB1 HTS 137 | MEKK2wt confirm inactive | MEKK2mut-MEK5 inactive | MEKK3 confirm inactive
CC(C)(C)c1ccc(C(CC(=O)O)NC(=O)Cc2ccc(F)cc2)cc1 (stereo not given)	none

From PubChem
